Data from ChEMBL document CHEMBL1132611, “Novel, potent, and selective phosphodiesterase-4 inhibitors as antiasthmatic agents: synthesis and biological activities of a series of 1-pyridylnaphthalene derivatives” (J Med Chem, 1999).
Values joined by “and” are separate entries in the source; they are usually repeats but may differ in a detail not shown here. Equal values may be shown once.

What was measured:
Cavia porcellus [1] = organism: Cavia porcellus; assay: Inhibition of antigen-induced bronchoconstriction in guinea pigs (95% confidence); assay type: functional
In short: (§1)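 Male Hartley guinea pigs were passively sensitised with iv rabbit anti-ovalbumin antiserum and challenged with ovalbumin 30 µg/kg iv 20–28 h later. Animals were under α-chloralose anaesthesia, ventilated, and paralysed with gallamine. Overflow volume was measured by Konzett–Rössler and expressed as a percentage of the maximum. Compound was given iv 2 min before challenge. ED50 came from the dose–inhibition curve with 95% confidence limits.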

Cavia porcellus [2] = organism: Cavia porcellus; assay: Inhibition of histamine-induced bronchoconstriction in guinea pigs (95% confidence); assay type: functional
In short: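 Guinea pigs received intraduodenal compound, and bronchoconstriction was induced with histamine dihydrochloride 2 µg/kg iv. Pulmonary inflation pressure was recorded in ventilated, gallamine-paralysed animals. ED50 was taken from the dose–inhibition curve using at least three doses, with 95% confidence limits.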

Cavia porcellus [3] = assay: Change in guinea pig heart rate at 0.01 mg/kg intravenous dose; assay type: functional
Cavia porcellus [4] = assay: Change in guinea pig heart rate at 0.03 mg/kg intravenous dose; assay type: functional
Cavia porcellus [5] = assay: Change in guinea pig heart rate at 0.1 mg/kg intravenous dose; assay type: functional
Cavia porcellus [6] = assay: Inhibition of antigen-induced bronchoconstriction in guinea pigs at 0.01 mg/kg intravenous dose; assay type: functional; in short: as §1
Cavia porcellus [7] = assay: Inhibition of antigen-induced bronchoconstriction in guinea pigs at 0.03 mg/kg intravenous dose; assay type: functional; in short: as §1
Cavia porcellus [8] = assay: Inhibition of antigen-induced bronchoconstriction in guinea pigs 0.1 mg/kg intravenous dose; assay type: functional; in short: as §1
Phosphodiesterase 1 = Phosphodiesterase 1 (Homo sapiens, UniProt P54750+Q01064+Q14123); assay: Inhibition of Phosphodiesterase 1 of guinea pig cardiac ventricle; assay type: protein assay, Cavia porcellus; conditions: target entry is the homologue from another species
In short: (§2)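 PDE1, 2 and 3 came from guinea pig cardiac ventricle and PDE4 and 5 from lung, separated by Resource-Q anion exchange on a sodium acetate gradient at pH 6.5. Assays used 1.0 µM [3H]cAMP or [3H]cGMP in 50 mM Tris-HCl pH 8.0, 5 mM MgCl2 and 4 mM 2-mercaptoethanol, for 30 min at 30 °C. Substrate hydrolysis was kept at or below 20%. Triplicates were run at 3–4 inhibitor levels, and IC50 was read graphically.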

Phosphodiesterase 3 [9] = target: T1, Phosphodiesterase 3 (Homo sapiens, UniProt Q14432+Q13370); assay: In vitro inhibition of Phosphodiesterase 3 activity from guinea pig cardiac ventricle; assay type: protein assay, Cavia porcellus; conditions: target entry is the homologue from another species; in short: as §2
Phosphodiesterase 4 [10] = target: T2, Phosphodiesterase 4 (Homo sapiens, UniProt P27815+Q08499+Q07343+Q08493); assay: Displacement of [3H]- rolipram binding to guinea pig brain; assay type: tissue-based, Cavia porcellus; conditions: target entry is the homologue from another species
In short: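 Guinea pig brain membranes were made by homogenising in 20 mM Tris-HCl pH 7.4 with 2 mM MgCl2 and 0.1 mM DTT, spun at 45000g, washed and stored at -80 °C. Competition used 3 nM [3H]-(±)-rolipram at 30 °C for 60 min in 25 mM Tris-HCl pH 7.4, 5 mM MgCl2 and 0.05 mM 5'-AMP. Bound ligand was separated by filtration and counted by scintillation.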

Phosphodiesterase 4 [11] = target: T2, Phosphodiesterase 4; assay: In vitro inhibition of Phosphodiesterase 4 from guinea pig lung; assay type: protein assay, Cavia porcellus; conditions: target entry is the homologue from another species
Phosphodiesterase 4 [12] = target: T2, Phosphodiesterase 4; assay: Emetic effect in ferrets at peroral 10 mg/kg; assay type: functional, organism-based; set-up: dose 10 mg/kg; conditions: Mustela putorius furo; target entry is the homologue from another species
Phosphodiesterase 4 [13] = target: T2, Phosphodiesterase 4; assay: Emetic effect in ferrets at peroral 100 mg/kg; assay type: functional, organism-based; set-up: dose 100 mg/kg; conditions: Mustela putorius furo; target entry is the homologue from another species
Phosphodiesterase 4 [14] = target: T2, Phosphodiesterase 4; assay: Emetic effect in ferrets at peroral 30 mg/kg dose; assay type: functional, organism-based; set-up: dose 30 mg/kg; conditions: Mustela putorius furo; target entry is the homologue from another species
Cavia porcellus [15] = assay: Change in guinea pig heart rate at 0.3 mg/kg intravenous dose; assay type: functional
Cavia porcellus [16] = assay: Inhibition of antigen-induced bronchoconstriction in guinea pigs 0.3 mg/kg intravenous dose; assay type: functional; in short: as §1
Cavia porcellus [17] = assay: Change in guinea pig heart rate at 1 mg/kg intravenous dose; assay type: functional
Cavia porcellus [18] = organism: Cavia porcellus; assay: Inhibition of antigen-induced bronchoconstriction in guinea pigs; assay type: functional; in short: as §1
Cavia porcellus [19] = assay: Inhibition of antigen-induced bronchoconstriction in guinea pigs at 1 mg/kg intravenous dose; assay type: functional; in short: as §1
Cavia porcellus [20] = assay: Change in guinea pig heart rate at 3 mg/kg intravenous dose; assay type: functional
Cavia porcellus [21] = assay: Inhibition of antigen-induced bronchoconstriction in guinea pigs 3 mg/kg intravenous dose; assay type: functional; in short: as §1
Phosphodiesterase 3 [22] = target: T1, Phosphodiesterase 3; assay: Inhibition of guinea pig cardiac ventricle Phosphodiesterase 3; assay type: protein assay, Cavia porcellus; conditions: target entry is the homologue from another species; in short: as §2
Canis familiaris [23] = assay: Emetic effect in dog at 0.3 mg/kg dose, iv; assay type: functional, Canis lupus familiaris
Canis familiaris [24] = assay: Emetic effect in dog at 1 mg/kg dose, iv; assay type: functional, Canis lupus familiaris
[25] = target: cGMP-dependent 3',5'-cyclic phosphodiesterase (Homo sapiens, UniProt O00408); assay: Inhibition of guinea pig cardiac ventricle Phosphodiesterase 2; set-up: species or system Cavia porcellus; conditions: target entry is the homologue from another species; in short: as §2
Phosphodiesterase 4 [26] = target: T2, Phosphodiesterase 4; assay: Inhibition of guinea pig lung Phosphodiesterase 4; assay type: protein assay, Cavia porcellus; conditions: target entry is the homologue from another species; in short: as §2

cGMP-dependent 3',5'-cyclic phosphodiesterase, sequence (O00408 whole entry): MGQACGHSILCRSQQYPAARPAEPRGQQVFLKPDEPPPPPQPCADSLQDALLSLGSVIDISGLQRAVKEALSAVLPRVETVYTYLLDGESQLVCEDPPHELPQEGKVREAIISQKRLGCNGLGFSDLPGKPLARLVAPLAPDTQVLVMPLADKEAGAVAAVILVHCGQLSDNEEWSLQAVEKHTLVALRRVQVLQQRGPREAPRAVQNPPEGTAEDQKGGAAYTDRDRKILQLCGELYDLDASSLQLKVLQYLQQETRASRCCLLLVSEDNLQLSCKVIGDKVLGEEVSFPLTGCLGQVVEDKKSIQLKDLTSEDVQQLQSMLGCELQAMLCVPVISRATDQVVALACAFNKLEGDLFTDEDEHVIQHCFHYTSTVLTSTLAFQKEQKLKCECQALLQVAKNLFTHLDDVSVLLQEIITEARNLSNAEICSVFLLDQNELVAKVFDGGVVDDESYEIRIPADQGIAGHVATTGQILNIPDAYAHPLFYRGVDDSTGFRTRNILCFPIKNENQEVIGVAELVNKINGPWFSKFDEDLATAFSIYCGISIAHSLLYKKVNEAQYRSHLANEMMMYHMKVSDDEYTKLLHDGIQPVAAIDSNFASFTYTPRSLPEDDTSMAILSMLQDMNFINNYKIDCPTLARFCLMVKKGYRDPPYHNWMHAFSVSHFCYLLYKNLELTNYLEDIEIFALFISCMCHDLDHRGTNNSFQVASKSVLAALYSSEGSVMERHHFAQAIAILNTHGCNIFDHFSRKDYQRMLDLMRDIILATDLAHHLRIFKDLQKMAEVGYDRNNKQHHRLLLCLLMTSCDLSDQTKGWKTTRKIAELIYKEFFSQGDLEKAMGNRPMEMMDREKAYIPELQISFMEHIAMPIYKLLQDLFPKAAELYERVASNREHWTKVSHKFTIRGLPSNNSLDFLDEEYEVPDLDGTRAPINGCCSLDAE

Row | Compound | ED50 (Cavia porcellus [1]) [mg/kg] | Reduction (Cavia porcellus [8]) [%] | IC50 (Phosphodiesterase 1) [nM] | IC50 (Phosphodiesterase 3 [9]) [nM] | IC50 (Phosphodiesterase 4 [11]) [nM] | also measured
1 | COc1cc2cc(CO)c(CO)c(-c3ccnc(-n4nc(-c5cccnc5)c5ccccc5c4=O)c3)c2cc1OC.Cl | 0.022 | 73 | 2000 | 290 | 0.63 | ED50 (Cavia porcellus [2]): 1.1 mg/kg; Heart rate (Cavia porcellus [3]): 1 delta beats min-1; Heart rate (Cavia porcellus [4]): 3 delta beats min-1; Heart rate (Cavia porcellus [5]): 1 delta beats min-1; Reduction (Cavia porcellus [6]): 34%; Reduction (Cavia porcellus [7]): 61%; Ki (Phosphodiesterase 4 [10]): 3.5 nM; Emesis (vomiting/tested) (Phosphodiesterase 4 [12]): 6; Emesis (vomiting/tested) (Phosphodiesterase 4 [13]): 4; Emesis (vomiting/tested) (Phosphodiesterase 4 [14]): 4
2 | CCOc1cc2c(-c3ccnc(-n4nc(-c5cccnc5)c5ccccc5c4=O)c3)c(CO)c(CO)cc2cc1OC.Cl | 0.18 | 39 | 3000 | 490 | 0.16 | Heart rate (Cavia porcellus [15]): 7 delta beats min-1; Heart rate (Cavia porcellus [5]): 3 delta beats min-1; Reduction (Cavia porcellus [16]): 69%
3 | Cl.O=c1c2ccccc2c(-c2cccnc2)nn1-c1cc(-c2c(CO)c(CO)cc3ccccc23)ccn1 | – | – | > 100000 | 50000 | 5000 | –
4 | COc1cc2cc(CO)c(CO)c(-c3ccnc(-n4nc(-c5ccncc5)c5ccccc5c4=O)c3)c2cc1OC.Cl | – | 15 | 2000 | 100 | 0.49 | Heart rate (Cavia porcellus [15]): 10 delta beats min-1; Heart rate (Cavia porcellus [17]): 29 delta beats min-1; ED50 (Cavia porcellus [18]): 0.17 mg/kg; Heart rate (Cavia porcellus [5]): 12 delta beats min-1; Reduction (Cavia porcellus [16]): 82%; Reduction (Cavia porcellus [19]): 92%
5 | COc1cc2cc(CO)c(CO)c(-c3ccnc(-n4nc(-c5ccccn5)c5ccccc5c4=O)c3)c2cc1OC.Cl | 0.18 | 40 | 4000 | 170 | 0.55 | Heart rate (Cavia porcellus [15]): 7 delta beats min-1; Heart rate (Cavia porcellus [17]): 22 delta beats min-1; Heart rate (Cavia porcellus [4]): 3 delta beats min-1; Heart rate (Cavia porcellus [5]): 5 delta beats min-1; Reduction (Cavia porcellus [7]): -25%; Reduction (Cavia porcellus [16]): 78%; Reduction (Cavia porcellus [19]): 87%
6 | COc1cc2cc(CO)cc(-c3ccnc(-n4nc(-c5cccnc5)c5ccccc5c4=O)c3)c2cc1OC.Cl | – | – | – | 81 | 0.7 | Reduction (Cavia porcellus [19]): 33%
7 | COc1cc2cc(CO)c(CO)c(-c3ccnc(-n4c(=O)c5ccccc5c5ccccc54)c3)c2cc1OC | 1.2 | – | – | 41 | 0.2 | Heart rate (Cavia porcellus [17]): 18 delta beats min-1; Heart rate (Cavia porcellus [20]): 15 delta beats min-1; Reduction (Cavia porcellus [19]): 38%; Reduction (Cavia porcellus [21]): 91%
8 | COc1cc2cc(COC(C)=O)c(COC(C)=O)c(-c3ccnc(-n4nc(-c5cccnc5)c5ccccc5c4=O)c3)c2cc1OC.Cl | – | – | – | 3500 | 190 | –
9 | COc1cc2c(-c3ccnc(-n4nc(-c5cccnc5)c5ccccc5c4=O)c3)c(CO)c(CO)cc2cc1OCc1ccccc1.Cl.Cl | – | – | – | – | 700 | IC50 (Phosphodiesterase 3 [22]): > 100000 nM
10 | COc1cc2cc(CO)c(CO)c(-c3ccnc(-n4ccc(=O)c5ccccc54)c3)c2cc1OC | – | – | 9000 | 400 | 40 | –
11 | COC(=O)c1cc2cc(OC)c(OC)cc2c(-c2ccnc(-n3nc(-c4cccnc4)c4ccccc4c3=O)c2)c1C(=O)OC.Cl | – | – | – | 29000 | 150 | –
12 | CCOc1cc2cc(CO)c(CO)c(-c3ccnc(-n4nc(-c5cccnc5)c5ccccc5c4=O)c3)c2cc1OCC.Cl [T-2585.HCL] | 0.063 | 57 | 10000 | 1800 | – | Emesis (Canis familiaris [23]): 8 vomiting/tested; Emesis (Canis familiaris [24]): 4 vomiting/tested; Heart rate (Cavia porcellus [15]): 2 delta beats min-1; ED50 (Cavia porcellus [2]): 0.033 mg/kg; Heart rate (Cavia porcellus [4]): 4 delta beats min-1; Heart rate (Cavia porcellus [5]): 3 delta beats min-1; Reduction (Cavia porcellus [7]): 37%; Reduction (Cavia porcellus [16]): 84%; IC50 [25]: 1300 nM; Ki (Phosphodiesterase 4 [10]): 2.6 nM; IC50 (Phosphodiesterase 4 [26]): 0.13 nM; Emesis (vomiting/tested) (Phosphodiesterase 4 [12]): 4; Emesis (vomiting/tested) (Phosphodiesterase 4 [14]): 4
13 | COc1cc2c(-c3ccnc(-n4nc(-c5cccnc5)c5ccccc5c4=O)c3)c(CO)c(CO)cc2cc1OC1CCCC1.Cl | – | – | – | 690 | 30 | –
14 | COc1cc2cc(CO)c(CO)c(-c3ccnc(-n4ncc5ccccc5c4=O)c3)c2cc1OC | 0.24 | 25 | 5000 | 250 | 0.68 | Heart rate (Cavia porcellus [17]): 11 delta beats min-1; Heart rate (Cavia porcellus [20]): 55 delta beats min-1; Heart rate (Cavia porcellus [5]): 16 delta beats min-1; Reduction (Cavia porcellus [19]): 87%; Reduction (Cavia porcellus [21]): 91%
15 | COc1ccc(C2CNC(=O)C2)cc1OC1CCCC1 (racemic) [ROLIPRAM] | – | – | > 100000 | > 300000 | – | IC50 [25]: > 100000 nM
16 | COc1cc2cc(CO)c(CO)c(-c3ccnc(-n4nc(-c5cccnc5)c5ccccc5c4=O)c3)c2cc1OCc1ccccc1.Cl | – | – | – | 16000 | 17 | –
17 | COc1cc2cc(CO)c(CO)c(-c3cccc(-n4nc(-c5cccnc5)c5ccccc5c4=O)n3)c2cc1OC.Cl | – | – | – | 5600 | 15 | –
18 | COc1cc2cc(CO)c(CO)c(-c3ccnc(-n4ccccc4=O)c3)c2cc1OC | – | – | 50000 | 2000 | 80 | –
19 | COc1cc2ccc(CO)c(-c3ccnc(-n4nc(-c5cccnc5)c5ccccc5c4=O)c3)c2cc1OC.Cl | – | – | – | 700 | 31 | –
20 | COc1cc2cc(CO)c(CO)c(-c3ccc(-n4nc(-c5cccnc5)c5ccccc5c4=O)nc3)c2cc1OC.Cl | – | – | > 100000 | 80000 | 40 | –
21 | CCOc1cc2cc(CO)c(CO)c(-c3ccnc(-n4nc(-c5cccnc5)c5ccccc5c4=O)c3)c2cc1OC.Cl | 0.17 | 23 | 20000 | 34 | 0.9 | Heart rate (Cavia porcellus [5]; 0.1 mg/kg): 7 delta beats min-1 and 18 delta beats min-1; Reduction (Cavia porcellus [16]): 77%
